Sampled rows, rich in hits. Any-hit rate of the full collection: about 4.3%.
PREPL inhibitor: human PREPL enzyme inhibition | Q4J6C6 | recombinant PREPL, fluorescence polarization activity-based probe | inhibition, % at 5.96 µM | actives 0.68% (n = 320,000) | AID 2751; in the data active means inhibition above about 43%;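 further: 0% = enzyme with DMSO and 100% = wells lacking enzyme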
ALR inh: inhibitors of human sulfhydryl oxidase ALR. P55789. purified ALR, DTT oxidation, H2O2 HRP-luminol luminescence. inhibition, % (no concentration beside the values). actives 3.8% (n = 290,000). AID 485317;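 active means mean replicate inhibition above about 79%, with every replicate also reaching it, limit read from the data; inconclusive means only one of the two criteria met; inactive means mean below limit and not every replicate reaching it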
Target sequence (P55789 whole entry, looked up): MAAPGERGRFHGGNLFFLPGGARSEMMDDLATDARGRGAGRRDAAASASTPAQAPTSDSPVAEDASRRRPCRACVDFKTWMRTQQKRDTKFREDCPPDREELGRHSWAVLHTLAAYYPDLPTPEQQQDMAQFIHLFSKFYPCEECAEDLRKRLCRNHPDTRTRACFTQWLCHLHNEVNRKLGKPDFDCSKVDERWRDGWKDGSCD
UBC9 SUMO inh: blocks human SUMOylation mediated by UBC9. P63279. HTRF SUMOylation assay, SAE1/SAE2 + UBC9, in vitro. inhibition, % at 35 µM. actives 0.36% (n = 290,000); in the data active means inhibition above about 50%, passing the limit was not always enough; inconclusive means no clear call, values can overlap the other calls
UBC13 polyUb: inhibitors of human UBC13 polyubiquitin chain formation; inhibition, % at 20 µM; P61088; TR-FRET; actives 0.47% (n = 330,000); in the data active means inhibition above about 45%, passing the limit was not always enough; inconclusive means no clear call, values can overlap the other calls
Rin1-Abl PPI inh: human Rin1-Abl interaction inhibition; P00519+Q13671; TR-FRET Rin1/Abl binding, biochemical; inhibition, % at 7.35 µM; actives 0.4% (n = 360,000); AID 588664; in the data active means inhibition above about 5%, passing the limit was not always enough
RBBP9 inhibitor: blocks human serine hydrolase RBBP9 | O75884 | recombinant RBBP9, FP-Rh probe fluorescence polarization | inhibition, % at 7.94 µM | actives 0.2% (n = 220,000) | AID 1515;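 active means inhibition above the campaign mean of all tested compounds plus 3 SD, cut at about 14% in these data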;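 further: plate controls were DMSO wells with RBBP9 for no effect and wells lacking RBBP9 protein for full effect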
Target sequence (O75884 whole entry, looked up): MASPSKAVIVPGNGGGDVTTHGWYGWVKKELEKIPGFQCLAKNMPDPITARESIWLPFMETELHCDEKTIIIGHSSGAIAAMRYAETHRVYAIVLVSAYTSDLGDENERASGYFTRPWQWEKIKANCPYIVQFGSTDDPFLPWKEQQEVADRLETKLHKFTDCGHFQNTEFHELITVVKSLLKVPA
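Material: RBBP9 protein. Amount: RBBP9 at 2.5 µM in dispensed solution, before mixing. Schedule: 30 min then 45 min, 25 °C. Medium: Tris buffer pH 8.0, NaCl, Pluronic. Measured by: fluorescence polarization. Measure: percent inhibition from mP, scaled between DMSO and no-protein wells. Replication: one well per compound.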
Casp3 counter: caspase-3 inhibition (UBC13 counter-screen); inhibition, % at 20 µM; Recombinant caspase-3, Caspase-Glo 3/7 luminescence, 60 min; actives 4% (n = 1,400); AID 488856; shares compounds with UBC13 polyUb;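 active means mean inhibition across replicates above about 26%, limit read from the data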;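 further: plate controls were DMSO with caspase-3 for no effect and DMSO wells lacking enzyme for full effect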
UBC13 conf: confirmation of human UBC13 polyubiquitin inhibitors | actives 68% (n = 1,400) | inhibition, % at 10 µM | UBC13 polyubiquitination, TR-FRET, biochemical | shares compounds with UBC13 polyUb; in the data active means inhibition above about 45%; inconclusive means no clear call, values can overlap the other calls
Numbers without * were called inactive.

Screening Cc1ccc(CNC(=O)CSc2nc3ccsc3c(=O)n2Cc2ccc(C(=O)O)cc2)cc1 returned PREPL inhibitor 10, ALR inh 21, UBC9 SUMO inh 4, UBC13 polyUb 56*, Rin1-Abl PPI inh 5, RBBP9 inhibitor -2, Casp3 counter 6 and UBC13 conf 64*.
For S=c1[nH]nc(-c2ccco2)n1-c1ccc(Br)cc1 the results were PREPL inhibitor 3, ALR inh 74, UBC13 polyUb -3 and Rin1-Abl PPI inh 1.
For CCN(CC)C(=O)C1=C(C)N(Cc2ccc(C(C)(C)C)cc2)C(=O)C(CC(=O)NC(c2ccccc2)c2ccccc2)C1 (centres undefined) the results were Rin1-Abl PPI inh 7.
Cc1ccc(Oc2cc(C)nc(-c3ccccc3O)n2)cc1 was read as PREPL inhibitor 15, ALR inh 2, UBC9 SUMO inh 6, UBC13 polyUb 9, Rin1-Abl PPI inh -4 and RBBP9 inhibitor -1.
`COc1ccnc2c1c(=O)n(Cc1ccc(Cl)cc1)c(=O)n2C` gave PREPL inhibitor -24, ALR inh -1, UBC9 SUMO inh 16, UBC13 polyUb 71*, Rin1-Abl PPI inh 0, Casp3 counter 0 and UBC13 conf inconclusive.
Screening FC(F)(F)c1cc(Cl)c2nc(-c3ccccc3)cn2c1 returned PREPL inhibitor -2, ALR inh -2, UBC9 SUMO inh 14, UBC13 polyUb 4, Rin1-Abl PPI inh -2 and RBBP9 inhibitor -9.
Screening Cn1c(SCC(=O)NCC2CCCO2)ncc(C(=O)Nc2ccccc2)c1=O (centres undefined) returned PREPL inhibitor -8, ALR inh 53, UBC13 polyUb 69*, Rin1-Abl PPI inh -3, Casp3 counter 96* and UBC13 conf 66*.
CCCCCCCNC(=O)C1(CC2CC(c3cccc(Br)c3)=NO2)CCN(C(=O)CCCCCBr)CC1 (centres undefined) was read as PREPL inhibitor 2, ALR inh -75, UBC13 polyUb 45*, Rin1-Abl PPI inh 3, Casp3 counter -1 and UBC13 conf 13.
CC(=O)N(C)c1ccc(NC(=S)Nc2ccccc2)cc1 was read as PREPL inhibitor -8, ALR inh 2, UBC9 SUMO inh -2, UBC13 polyUb -6, Rin1-Abl PPI inh 1 and RBBP9 inhibitor 3.
For CC(C)N1CCc2c(sc(NC(=O)c3ccc(S(=O)(=O)N4CCc5ccccc54)cc3)c2C(N)=O)C1 the results were PREPL inhibitor 6, ALR inh -18, UBC9 SUMO inh -24, UBC13 polyUb 50*, Rin1-Abl PPI inh -6, RBBP9 inhibitor -3, Casp3 counter 0 and UBC13 conf 41.
For Oc1ccc(C[C@@H]2CNCCN2CCCCC2CCCCC2)cc1 the results were PREPL inhibitor -12, ALR inh 1, UBC13 polyUb 59*, Rin1-Abl PPI inh 1, Casp3 counter -4 and UBC13 conf 48*.
Screening Cn1c(SCC(=O)NCc2ccccc2)ncc(C(=O)Nc2ccccc2)c1=O returned PREPL inhibitor 7, ALR inh 0, UBC13 polyUb 63*, Rin1-Abl PPI inh -1, Casp3 counter 96* and UBC13 conf 62*.
`CCC(OCC(O)CN1CCN(CCN2C(=O)c3cccc4cccc(c34)C2=O)CC1)c1ccccc1` (centres undefined) gave PREPL inhibitor -11, ALR inh -90, UBC9 SUMO inh 1, UBC13 polyUb 82*, Rin1-Abl PPI inh -8, RBBP9 inhibitor -7, Casp3 counter 4 and UBC13 conf 97*.
For COc1cccc2sc3ccc(C#CC4(O)CCCCC4)cc3c(=O)c12 the results were PREPL inhibitor -21, ALR inh 2, UBC9 SUMO inh 18, UBC13 polyUb 53*, Rin1-Abl PPI inh 0, Casp3 counter 91* and UBC13 conf inconclusive.

Source: PubChem BioAssay
